# Measurements from different studies.
# Effect on: metabolic stability
# Host: human
# Sample: liver microsomes
Structure (SMILES),concentration,time,pH,microsomal CLint [µL/min/mg]
Cc1cccnc1CNc1nc(-c2ccccn2)nc2ccccc12,,,,64
O=C(N[C@H](Cc1ccccc1)C(=O)Nc1ccccc1N1CCOCC1)c1cccs1,2 µM,40 min,pH 7.4,1370
CCOC(=O)c1c(-c2cc(F)cc(OC)c2)[nH]c2cc(OC)c(F)cc2c1=O,19.8 µM,,pH 7.4,50
Cn1ccnc1CNc1nc(-c2ccccn2)nc2ccccc12,,,,24
COc1ccc(Nc2ccnc3ccc(-c4ccc(S(=O)(=O)N5CCOCC5)cc4)cc23)cc1Cl,,,,102
O=C(Nc1ccnc(C(F)(F)F)c1)Nc1cccc2c1OC(F)(F)O2,,,,14
N#CC1CCN(c2nc(-c3ccccn3)nc3ccccc23)C1 (stereo not shown),,,,45
CCC(F)(F)c1nc2nc(C)cc(Nc3ccc(S(F)(F)(F)(F)F)cc3)n2n1,1 µM,,pH 7.4,< 6
CS(=O)(=O)c1ccc(-c2cnc(N)c(-c3ccc(C(F)(F)F)nc3)c2)cc1,1 µM,,,< 11.6
O=S(=O)(c1ccc(-c2ccc3nccc(Nc4ncc(Cl)cn4)c3c2)cc1)N1CCOCC1,,,,113
CC(C)CCN(c1ccc(F)cc1)c1c(-c2ccccn2)nc2ccccn12,3 µM,,pH 7.4,110
Cc1cc(Nc2ccc(C(F)(F)F)cc2)n2nc(C(F)(F)F)nc2n1,1 µM,,pH 7.4,< 6
O=C(C1CCSCC1)N1CC(=O)N2CCc3ccccc3[C@@H]2C1,0.1 µM,,pH 7.4,28
Cc1nnc(Nc2ccnc3ccc(-c4ccc(S(=O)(=O)N5CCOCC5)cc4)cc23)nc1C,,,,114
c1ccc(CN2CCN(c3nc(-c4ccccn4)nc4ccccc34)CC2)cc1,,,,136
COc1cc(OC)cc(-c2c(-c3ccccn3)nc3n2CCC3)c1,3 µM,,pH 7.4,53
COc1cc2[nH]c(C)c(-c3ccc(COc4ccccc4)cc3)c(=O)c2cc1Cl,1 µM,,,22
Fc1cccc(F)c1-c1nc(N2CCC(c3ccccn3)C2)c2ccccc2n1 (stereo not shown),,,,114
Cc1cc(Nc2ccc(C(F)(F)F)cc2)c2ccccc2n1,,,,4.8
C[C@H](C(=O)NC1Cc2ccccc2C1)c1ccccc1,1 µM,1 h,,15
FC(F)(F)c1ccccc1-c1nc(N2CCC(c3ccccn3)C2)c2ccccc2n1 (stereo not shown),,,,199
C[C@H](N)c1cc(Cl)ccc1Cn1c(=S)[nH]c(=O)c2[nH]ccc21,,,,< 3
COc1cc2[nH]c(C)c(-c3ccc(O)cc3)c(=O)c2cc1Cl,1 µM,,,< 7
CCC(F)(F)c1nc2nc(C)cc(Nc3ccc(C(F)(F)F)cc3)n2n1,1 µM,,pH 7.4,< 6
COc1cc2[nH]c(C)c(-c3ccc(-c4ccccc4)cc3)c(=O)c2cc1Cl,1 µM,,,14
c1ccc(-c2nc3n(c2-c2cccnc2)CCC3)nc1,3 µM,,pH 7.4,24
COc1cc2[nH]c(C)c(-c3cc4ccccc4o3)c(=O)c2cc1Cl,1 µM,,,29
Fc1ccccc1-c1nc(N2CCC(c3ccccn3)C2)c2ccccc2n1 (stereo not shown),,,,186
Cc1cnc(Nc2ccnc3ccc(-c4ccc(S(=O)(=O)N5CCOCC5)cc4)cc23)s1,,,,76.3
COc1cc2[nH]c(C)c(-c3ccc(C(F)(F)F)cc3)c(=O)c2cc1Cl,1 µM,,,< 7
O=S(=O)(c1ccc(-c2ccc3nccc(Nc4cncs4)c3c2)cc1)N1CCOCC1,,,,29.5
COc1cccnc1-c1nc2ccccn2c1Nc1ccc(F)cc1,3 µM,,pH 7.4,19
CCOC(=O)c1c(-c2cccc(Br)c2)[nH]c2cc(OC)c(F)cc2c1=O,19.8 µM,,pH 7.4,< 4
C[C@H](C(=O)NC1Cc2ccccc2C1)c1ccc(F)cc1,1 µM,1 h,,120
c1ccc(-c2nc(N3CCOCC3)c3ccccc3n2)nc1,,,,58
Fc1ccc(N(CC2CC2)c2c(-c3ccccn3)nc3ccccn23)cc1,3 µM,,pH 7.4,110
C=CCn1c(=O)c2cnc(Nc3ccc(N4CCN(C)CC4)cc3)nc2n1-c1cccc(C(C)(C)O)n1,,,,17
c1ccc(-c2nc3n(c2-c2ccncc2)CCC3)nc1,3 µM,,pH 7.4,26
COc1ccc(-c2c(C)[nH]c3cc(OC)c(Cl)cc3c2=O)cc1,1 µM,,,< 7
Fc1ccc(Nc2c(Cn3cccn3)nc3ccccn23)cc1,3 µM,,pH 7.4,45
O=S(=O)(c1ccc(-c2ccc3nccc(Nc4cccnc4)c3c2)cc1)N1CCOCC1,,,,86.3
COc1cc2[nH]c(C)c(-c3ccc(CO)cc3)c(=O)c2cc1Cl,1 µM,,,< 7
O=S(=O)(c1ccc(-c2ccc3nccc(Nc4ccc5[nH]nnc5c4)c3c2)cc1)N1CCOCC1,,,,52
COc1cc2[nH]c(C)c(-c3ccc(OC(F)(F)F)cc3)c(=O)c2cc1Cl,1 µM,,,< 7
Cc1cc(Nc2ccnc3ccc(-c4ccc(S(=O)(=O)N5CCOCC5)cc4)cc23)sn1,,,,115
COc1ccc2nc(-c3cc(N(C)C)ccn3)c(Nc3ccc(F)cc3)n2c1,3 µM,,pH 7.4,120
